Experiments:
[1] = Displacement of [125I]-IMPY from amyloid beta (1 to 42) fibrils after 2 hrs by gamma-counting analysis
How it was run: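 Competition binding with aggregated Aβ1-42 fibrils and [125I]IMPY (60000−100000 cpm/100 μL) in 0.05% BSA (1 mL total); inhibitors 10⁻⁴−10^−8.5 M in ethanol. Incubated 37 °C for 2 h, then GF/B vacuum filtration with PBS (0.02 M, pH 7.4) washes and γ counting. Three repeats; IC50 converted to Ki by Cheng−Prusoff.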

Brain [2] = assay: Drug uptake in wild type C57BL6 mouse brain at 370 KBq/100 ul after 1 hr by autoradiographic analysis; format: ADME, tissue-based; conditions: in vitro
How it was run: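 Paraffin brain sections from 12-month-old male control C57BL6 mice were deparaffinized through xylene and graded ethanol, then held in PBS (0.2 M, pH 7.4) for 30 min. They were incubated with the ¹⁸F tracer (370 KBq per 100 μL) for 1 h at room temperature. Sections were washed in 40% EtOH, rinsed with water for 1 min, dried, and exposed to a phosphor plate for 2 h. The same sections were then stained with thioflavin S.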

Lung [3] = assay: Drug uptake in ICR mouse lung at 370 kBq/100 ul, iv at 30 mins by gamma-counting analysis; format: ADME, organism-based; conditions: in vivo, 0.5 h
How it was run: (§1)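 Male ICR mice (5 weeks, about 20 g) got 18F tracer in saline (370 KBq per 100 μL) via tail vein; n = 5 per time point, killed at 2, 10, 30, 60 min. Organs weighed and γ-counted; percent dose per gram wet tissue from comparison with diluted injectate aliquots.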

[4] = n-Octanol-PBS buffer partition coefficient, log D of the compound at 1.5 MBq after 3 mins at pH 7.4; format: physicochemical
How it was run: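 The tracer was partitioned between n-octanol and PBS by vortexing for 3 min at room temperature, then centrifuged for 5 min at 3000 rpm. Samples of the octanol (50 μL) and aqueous (500 μL) layers were counted. log D is the log of the octanol/PBS counts-per-gram ratio. The octanol layer was repartitioned until values were consistent. Measured in triplicate and repeated three times.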

Liver [5] = assay: Drug uptake in ICR mouse liver at 370 kBq/100 ul, iv at 30 mins by gamma-counting analysis; format: ADME, organism-based; conditions: in vivo, 0.5 h; how it was run: as §1
Spleen [6] = assay: Drug uptake in ICR mouse spleen at 370 kBq/100 ul, iv at 2 mins by gamma-counting analysis; format: ADME, organism-based; conditions: in vivo; how it was run: as §1
Lung [7] = assay: Drug uptake in ICR mouse lung at 370 kBq/100 ul, iv at 60 mins by gamma-counting analysis; format: ADME, organism-based; conditions: in vivo, 1 h; how it was run: as §1
Bone [8] = assay: Drug uptake in ICR mouse bone at 370 kBq/100 ul, iv at 2 mins by gamma-counting analysis; format: ADME, organism-based, Bone element; conditions: in vivo; how it was run: as §1
Spleen [9] = assay: Drug uptake in ICR mouse spleen at 370 kBq/100 ul, iv at 60 mins by gamma-counting analysis; format: ADME, organism-based; conditions: in vivo, 1 h; how it was run: as §1
Blood [10] = assay: Drug uptake in ICR mouse blood at 370 kBq/100 ul, iv at 10 mins by gamma-counting analysis; format: ADME, organism-based; conditions: in vivo; how it was run: as §1
Bone [11] = assay: Drug uptake in ICR mouse bone at 370 kBq/100 ul, iv at 30 mins by gamma-counting analysis; format: ADME, organism-based, Bone element; conditions: in vivo, 0.5 h; how it was run: as §1
Brain [12] = assay: Drug uptake in ICR mouse brain at 370 kBq/100 ul, iv at 60 mins by gamma-counting analysis; format: ADME, organism-based; conditions: in vivo, 1 h; how it was run: as §1
Blood [13] = assay: Drug uptake in ICR mouse blood at 370 kBq/100 ul, iv at 30 mins by gamma-counting analysis; format: ADME, organism-based; conditions: in vivo, 0.5 h; how it was run: as §1
Kidney [14] = assay: Drug uptake in ICR mouse kidney at 370 kBq/100 ul, iv at 10 mins by gamma-counting analysis; format: ADME, organism-based; conditions: in vivo; how it was run: as §1
Bone [15] = assay: Drug uptake in ICR mouse bone at 370 kBq/100 ul, iv at 60 mins by gamma-counting analysis; format: ADME, organism-based, Bone element; conditions: in vivo, 1 h; how it was run: as §1
Brain [16] = assay: Ratio of drug uptake in brain at 2 mins to drug uptake in brain at 60 mins in ICR mouse at 370 KBq/100 ul, iv; format: ADME, organism-based; conditions: in vivo
How it was run: (§2)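 Normal male ICR mice (5 weeks, about 20 g) received the ¹⁸F tracer in saline (370 KBq per 100 μL) by tail-vein injection. Groups of n = 5 were killed at 2, 10, 30 and 60 min. Organs were removed, weighed and γ-counted against diluted aliquots of the injectate, giving % dose per gram. Stomach and intestine were expressed per organ. The brain ratio is 2 min/60 min uptake. Values are mean ± SD.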

Lung [17] = assay: Drug uptake in ICR mouse lung at 370 kBq/100 ul, iv at 10 mins by gamma-counting analysis; format: ADME, organism-based; conditions: in vivo; how it was run: as §1
Kidney [18] = assay: Drug uptake in ICR mouse kidney at 370 kBq/100 ul, iv at 30 mins by gamma-counting analysis; format: ADME, organism-based; conditions: in vivo, 0.5 h; how it was run: as §1
Stomach [19] = assay: Drug uptake in ICR mouse stomach assessed per organ at 370 kBq/100 ul, iv at 30 mins by gamma-counting analysis; format: ADME, organism-based; conditions: in vivo, 0.5 h
How it was run: (§3)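 Male ICR mice (5 weeks, about 20 g) got 18F tracer in saline (370 KBq per 100 μL) via tail vein; n = 5 per time point, killed at 2, 10, 30, 60 min. Organs removed and γ-counted against diluted injectate; expressed as % injected dose per organ.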

Blood [20] = assay: Drug uptake in ICR mouse blood at 370 kBq/100 ul, iv at 60 mins by gamma-counting analysis; format: ADME, organism-based; conditions: in vivo, 1 h; how it was run: as §1
Stomach [21] = assay: Drug uptake in ICR mouse stomach assessed per organ at 370 kBq/100 ul, iv at 10 mins by gamma-counting analysis; format: ADME, organism-based; conditions: in vivo; how it was run: as §3
Stomach [22] = assay: Drug uptake in ICR mouse stomach assessed per organ at 370 kBq/100 ul, iv at 2 mins by gamma-counting analysis; format: ADME, organism-based; conditions: in vivo; how it was run: as §3
Liver [23] = assay: Drug uptake in ICR mouse liver at 370 kBq/100 ul, iv at 60 mins by gamma-counting analysis; format: ADME, organism-based; conditions: in vivo, 1 h; how it was run: as §1
Liver [24] = assay: Drug uptake in ICR mouse liver at 370 kBq/100 ul, iv at 2 mins by gamma-counting analysis; format: ADME, organism-based; conditions: in vivo; how it was run: as §1
Heart [25] = assay: Drug uptake in ICR mouse heart at 370 kBq/100 ul, iv at 10 mins by gamma-counting analysis; format: ADME, organism-based; conditions: in vivo; how it was run: as §1
Intestine [26] = assay: Drug uptake in ICR mouse intestine assessed per organ at 370 kBq/100 ul, iv at 30 mins by gamma-counting analysis; format: ADME, organism-based; conditions: in vivo, 0.5 h; how it was run: as §3
Kidney [27] = assay: Drug uptake in ICR mouse kidney at 370 kBq/100 ul, iv at 2 mins by gamma-counting analysis; format: ADME, organism-based; conditions: in vivo; how it was run: as §1
Brain [28] = assay: Drug uptake in ICR mouse brain at 370 kBq/100 ul, iv at 10 mins by gamma-counting analysis; format: ADME, organism-based; conditions: in vivo; how it was run: as §1
Heart [29] = assay: Drug uptake in ICR mouse heart at 370 kBq/100 ul, iv at 30 mins by gamma-counting analysis; format: ADME, organism-based; conditions: in vivo, 0.5 h; how it was run: as §1
Stomach [30] = assay: Drug uptake in ICR mouse stomach assessed per organ at 370 kBq/100 ul, iv at 60 mins by gamma-counting analysis; format: ADME, organism-based; conditions: in vivo, 1 h; how it was run: as §2
Intestine [31] = assay: Drug uptake in ICR mouse intestine assessed per organ at 370 kBq/100 ul, iv at 60 mins by gamma-counting analysis; format: ADME, organism-based; conditions: in vivo, 1 h; how it was run: as §3
Intestine [32] = assay: Drug uptake in ICR mouse intestine assessed per organ at 370 kBq/100 ul, iv at 2 mins by gamma-counting analysis; format: ADME, organism-based; conditions: in vivo; how it was run: as §3
Heart [33] = assay: Drug uptake in ICR mouse heart at 370 kBq/100 ul, iv at 2 mins by gamma-counting analysis; format: ADME, organism-based; conditions: in vivo; how it was run: as §1
Brain [34] = assay: Drug uptake in ICR mouse brain at 370 kBq/100 ul, iv at 2 mins by gamma-counting analysis; format: ADME, organism-based; conditions: in vivo; how it was run: as §1
Spleen [35] = assay: Drug uptake in ICR mouse spleen at 370 kBq/100 ul, iv at 30 mins by gamma-counting analysis; format: ADME, organism-based; conditions: in vivo, 0.5 h; how it was run: as §1
Blood [36] = assay: Drug uptake in ICR mouse blood at 370 kBq/100 ul, iv at 2 mins by gamma-counting analysis; format: ADME, organism-based; conditions: in vivo; how it was run: as §1
Spleen [37] = assay: Drug uptake in ICR mouse spleen at 370 kBq/100 ul, iv at 10 mins by gamma-counting analysis; format: ADME, organism-based; conditions: in vivo; how it was run: as §1
Heart [38] = assay: Drug uptake in ICR mouse heart at 370 kBq/100 ul, iv at 60 mins by gamma-counting analysis; format: ADME, organism-based; conditions: in vivo, 1 h; how it was run: as §1
Liver [39] = assay: Drug uptake in ICR mouse liver at 370 kBq/100 ul, iv at 10 mins by gamma-counting analysis; format: ADME, organism-based; conditions: in vivo; how it was run: as §1
Lung [40] = assay: Drug uptake in ICR mouse lung at 370 kBq/100 ul, iv at 2 mins by gamma-counting analysis; format: ADME, organism-based; conditions: in vivo; how it was run: as §1
Intestine [41] = assay: Drug uptake in ICR mouse intestine assessed per organ at 370 kBq/100 ul, iv at 10 mins by gamma-counting analysis; format: ADME, organism-based; conditions: in vivo; how it was run: as §3
Kidney [42] = assay: Drug uptake in ICR mouse kidney at 370 kBq/100 ul, iv at 60 mins by gamma-counting analysis; format: ADME, organism-based; conditions: in vivo, 1 h; how it was run: as §1
Bone [43] = assay: Drug uptake in ICR mouse bone at 370 kBq/100 ul, iv at 10 mins by gamma-counting analysis; format: ADME, organism-based, Bone element; conditions: in vivo; how it was run: as §1
Brain [44] = assay: Drug uptake in ICR mouse brain at 370 kBq/100 ul, iv at 30 mins by gamma-counting analysis; format: ADME, organism-based; conditions: in vivo, 0.5 h; how it was run: as §1

Ki [1]: 9.9 nM
Drug uptake (Brain [2]): Not Active
Drug uptake (Lung [3]): 2.64 % ID/g
logD at 0.05 h [4]: 3.26
Drug uptake (Liver [5]): 7.24 % ID/g
Drug uptake (Spleen [6]): 3 % ID/g
Drug uptake (Lung [7]): 1.87 % ID/g
Drug uptake (Bone [8]): 1.79 % ID/g
Drug uptake (Spleen [9]): 2.34 % ID/g
Drug uptake (Blood [10]): 3.05 % ID/g
Drug uptake (Bone [11]): 4.71 % ID/g
Drug uptake (Brain [12]): 1.82 % ID/g
Drug uptake (Blood [13]): 2.74 % ID/g
Drug uptake (Kidney [14]): 5.14 % ID/g
Drug uptake (Bone [15]): 6.39 % ID/g
Ratio (Brain [16]): 2.08
Drug uptake (Lung [17]): 2.34 % ID/g
Drug uptake (Kidney [18]): 4.2 % ID/g
Drug uptake (Stomach [19]): 9.26 %ID
Drug uptake (Blood [20]): 2.87 % ID/g
Drug uptake (Stomach [21]): 5.1 %ID
Drug uptake (Stomach [22]): 2.66 %ID
Drug uptake (Liver [23]): 3.46 % ID/g
Drug uptake (Liver [24]): 13.25 % ID/g
Drug uptake (Heart [25]): 3.51 % ID/g
Drug uptake (Intestine [26]): 28.15 %ID
Drug uptake (Kidney [27]): 8.27 % ID/g
Drug uptake (Brain [28]): 1.97 % ID/g
Drug uptake (Heart [29]): 2.97 % ID/g
Drug uptake (Stomach [30]): 6.45 %ID
Drug uptake (Intestine [31]): 28.54 %ID
Drug uptake (Intestine [32]): 8.13 %ID
Drug uptake (Heart [33]): 5.24 % ID/g
Drug uptake (Brain [34]): 3.79 % ID/g
Drug uptake (Spleen [35]): 2.41 % ID/g
Drug uptake (Blood [36]): 5.47 % ID/g
Drug uptake (Spleen [37]): 2.69 % ID/g
Drug uptake (Heart [38]): 2.73 % ID/g
Drug uptake (Liver [39]): 5.41 % ID/g
Drug uptake (Lung [40]): 3.03 % ID/g
Drug uptake (Intestine [41]): 14.45 %ID
Drug uptake (Kidney [42]): 3.21 % ID/g
Drug uptake (Bone [43]): 2.7 % ID/g
Drug uptake (Brain [44]): 1.85 % ID/g
Structure (SMILES): CN(C)c1ccc(-c2nc3cc(OCCOCCOCC[18F])ccc3o2)cn1

— ChEMBL document CHEMBL2177098, “Synthesis and evaluation of novel ¹⁸F labeled 2-pyridinylbenzoxazole and 2-pyridinylbenzothiazole derivatives as ligands for positron emission tomography (PET) imaging of β-amyloid plaques” (J Med Chem, 2012)
